Assay results taken from ChEMBL document CHEMBL4732224, “Structure activity refinement of phenylsulfonyl piperazines as antimalarials that block erythrocytic invasion” (Eur J Med Chem, 2021).
In brackets after ≈: the same amount, converted by molar mass. Activity calls are given as the source filed them. The rule behind the calls is not given here.

What was measured:
[1] = Intrinsic clearance in mouse liver microsomes at 1 uM in presence of NADPH measured up to 60 mins by LC-MS analysis; assay type: ADME, Microsome; settings: read-out: CLH
Plasmodium falciparum [2] = assay: Antimalarial activity against Plasmodium falciparum 3D7 incubated for 72 hrs by LDH assay; assay type: functional, organism-based; settings: 3D7, 72 h
Method in brief: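 Asexual blood-stage P. falciparum 3D7 parasites were cultured with compound for 72 h, and viability was read by lactate dehydrogenase (LDH) activity.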

HepG2 = assay: Cytotoxicity against human HePG2 cells assessed as growth inhibition after 48 hrs by Cell Titer-Glo assay; assay type: cell-based; settings: HepG2, 48 h
Plasmodium falciparum [3] = assay: Antimalarial activity against asexual blood stage of chloroquine-resistant Plasmodium falciparum Dd2 assessed as reduction in cell viability after 72 hrs by EtBr staining based flow cytometric analysis; assay type: functional, organism-based; settings: Dd2, 72 h
Plasmodium falciparum [4] = assay: Antimalarial activity against Plasmodium falciparum NF54 late stage ([…]) expressing Pfs16-LUC-GFP assessed as growth inhibition at 20 uM by high content imaging assay relative to control; assay type: functional; settings: read-out: GI
Plasmodium falciparum [5] = assay: Antimalarial activity against schizonts stage of Plasmodium falciparum D10 expressing GFP infected in human RBC assessed as reduction in merozoites invade to RBC at 4 times of EC90 concentration after 6 hrs by flow cytometric analysis; assay type: functional, organism-based
Plasmodium falciparum [6] = assay: Antimalarial activity against asexual blood stage of Mefloquine-resistant Plasmodium falciparum W2mef assessed as reduction in cell viability after 72 hrs by EtBr staining based flow cytometric analysis; assay type: functional, organism-based
Plasmodium falciparum [7] = assay: Antimalarial activity against asexual blood stage of Plasmodium falciparum 3D7 assessed as reduction in cell viability after 72 hrs by EtBr staining based flow cytometric analysis; assay type: functional, organism-based; settings: 3D7, 72 h
Plasmodium falciparum [8] = assay: Antimalarial activity against Plasmodium falciparum NF54 early stage (1 to 3) expressing Pfs16-LUC-GFP assessed as growth inhibition at 20 uM by high content imaging assay relative to control; assay type: functional; settings: read-out: GI
Plasmodium falciparum [9] = assay: Antimalarial activity against schizonts stage of Plasmodium falciparum D10 expressing PEXEL-Nluc infected in human RBC assessed as reduction in invasion at 5 times of EC90 concentration preincubated for 30 mins followed by compound wash out and measured after 24 hrs by luminometric method; assay type: functional, organism-based
Plasmodium knowlesi = assay: Antimalarial activity against asexual blood stage of Plasmodium knowlesi YHI assessed as reduction in cell viability after 48 hrs by EtBr staining based flow cytometric analysis; assay type: functional, organism-based
Plasmodium falciparum [10] = assay: Antimalarial activity against schizonts stage of Plasmodium falciparum D10 expressing GFP infected in human RBC assessed as reduction in ring stage formation at 4 times of EC90 concentration after 6 hrs by flow cytometric analysis; assay type: functional, organism-based
Plasmodium falciparum [11] = assay: Antimalarial activity against Plasmodium falciparum NF54 early stage (1 to 3) expressing Pfs16-LUC-GFP assessed as growth inhibition by high content imaging assay; assay type: functional, organism-based
Plasmodium falciparum [12] = assay: Antimalarial activity against Plasmodium falciparum NF54 late stage ([…]) expressing Pfs16-LUC-GFP assessed as growth inhibition by high content imaging assay; assay type: functional, organism-based
Plasmodium falciparum [13] = assay: Antimalarial activity against asexual blood stage of artemisinin-resistant Plasmodium falciparum Cam3.12539T cambodian isolate assessed as reduction in cell viability after 72 hrs by EtBr staining based flow cytometric analysis; assay type: functional, organism-based; settings: Cam3.12539T cambodian isolat
Plasmodium falciparum [14] = assay: Antimalarial activity against asexual blood stage of chloroquine-resistant Plasmodium falciparum 7G8 assessed as reduction in cell viability after 72 hrs by EtBr staining based flow cytometric analysis; assay type: functional, organism-based; settings: 7G8, 72 h
[15] = Solubility of compound in PBS at pH 6.5 by nephelometric analysis; assay type: physicochemical
Plasmodium falciparum [16] = assay: Antimalarial activity against asexual blood stages of Plasmodium falciparum 3D7 infected in human RBC by Live cell microscopic method; assay type: functional, organism-based; settings: 3D7, Erythrocyte
[17] = Selectivity ratio of IC50 for antimalarial activity against asexual blood stage of chloroquine-resistant Plasmodium falciparum 7G8 to IC50 for antimalarial activity against asexual blood stage of Plasmodium falciparum 3D7; assay type: functional

CC(C(=O)N1CCCC1)C1CCN(S(=O)(=O)c2ccc(C(C)(C)C)cc2)CC1 (centres undefined)
microsomal CLint at 1 µM [1]: 532 µL/min/mg | EC50 (Plasmodium falciparum [2]): > 10000 nM | EC50 (HepG2): > 40 µM

C[C@@H](C(=O)N1CC2CC2C1)N1CCN(S(=O)(=O)c2ccc(C(C)(C)C)cc2)CC1 (some centres undefined)
EC50 (Plasmodium falciparum [3]): 70 nM | inhibition of growth at 20 µM (Plasmodium falciparum [4]): 36% | Activity (Plasmodium falciparum [5]): Active | EC50 (Plasmodium falciparum [6]): 60 nM | EC50 (Plasmodium falciparum [7]): 30 nM | EC50 (Plasmodium falciparum [2]): 130 nM | inhibition of growth at 20 µM (Plasmodium falciparum [8]): 44% | Activity (Plasmodium falciparum [9]): Active | EC50 (Plasmodium knowlesi): 140 nM | Activity (Plasmodium falciparum [10]): Active | EC50 (Plasmodium falciparum [11]): > 10000 nM | EC50 (Plasmodium falciparum [12]): > 10 µM | EC50 (Plasmodium falciparum [13]): 60 nM | EC50 (Plasmodium falciparum [14]): 80 nM | EC50 (HepG2): > 40 µM

C[C@@H](C(=O)N1CCCC1)N1CCN(S(=O)(=O)c2ccc(C(C)(C)C)cc2)CC1
solubility kinetic [15]: 25 µM (≈ 10.2 µg/mL) | EC50 (Plasmodium falciparum [2]): 300 nM | EC50 (HepG2): > 40 µM

C[C@@H](C(=O)N1CCc2ccccc2C1(C)C)N1CCN(S(=O)(=O)c2ccc(C(C)(C)C)cc2)CC1
EC50 (Plasmodium falciparum [3]): 60 nM | inhibition of growth at 20 µM (Plasmodium falciparum [4]): 59% | Activity (Plasmodium falciparum [5]): Active | EC50 (Plasmodium falciparum [6]): 40 nM | EC50 (Plasmodium falciparum [7]): 10 nM | EC50 (Plasmodium falciparum [2]): 110 nM | inhibition of growth at 20 µM (Plasmodium falciparum [8]): 79% | Activity (Plasmodium falciparum [9]): Active | EC50 (Plasmodium knowlesi): 90 nM | Activity (Plasmodium falciparum [10]): Active | EC50 (Plasmodium falciparum [11]): > 10000 nM | EC50 (Plasmodium falciparum [12]): > 10 µM | EC50 (Plasmodium falciparum [13]): 20 nM | EC50 (Plasmodium falciparum [14]): 30 nM | EC50 (HepG2): 26 µM

C[C@H]1[C@H](OC(=O)CCC(=O)O)O[C@@H]2O[C@@]3(C)CC[C@H]4[C@H](C)CC[C@@H]1[C@@]24OO3 [ARTESUNATE]
EC50 (Plasmodium falciparum [2]): 8000 nM | EC50 (Plasmodium falciparum [11]): 2 nM | EC50 (Plasmodium falciparum [12]): 0.024 µM

C[C@@H](C(=O)N1CCCC1)N1CCN(S(=O)(=O)c2ccc([Si](C)(C)C)cc2)CC1
microsomal CLint at 1 µM [1]: > 866 µL/min/mg | EC50 (Plasmodium falciparum [2]): 490 nM | EC50 (HepG2): > 40 µM

C[C@@H](C(=O)N1CCC(F)(F)CC1)N1CCN(S(=O)(=O)c2ccc(C(C)(C)C)cc2)CC1
EC50 (Plasmodium falciparum [3]): 110 nM | inhibition of growth at 20 µM (Plasmodium falciparum [4]): 47% | Activity (Plasmodium falciparum [5]): Active | EC50 (Plasmodium falciparum [6]): 90 nM | EC50 (Plasmodium falciparum [7]): 50 nM | EC50 (Plasmodium falciparum [2]): 200 nM | inhibition of growth at 20 µM (Plasmodium falciparum [8]): 59% | Activity (Plasmodium falciparum [9]): Active | EC50 (Plasmodium knowlesi): 260 nM | Activity (Plasmodium falciparum [10]): Active | EC50 (Plasmodium falciparum [11]): > 10000 nM | EC50 (Plasmodium falciparum [12]): > 10 µM | EC50 (Plasmodium falciparum [13]): 80 nM | EC50 (Plasmodium falciparum [14]): 110 nM | EC50 (HepG2): > 40 µM

CC(C(=O)N1CCCC1)N1CCN(S(=O)(=O)c2ccc(C(C)(C)C)cc2)CC1 (centres undefined)
CLint scaled at 1 µM [1]: > 2100 mL/min/kg | EC50 (Plasmodium falciparum [16]): 900 nM | EC50 (Plasmodium falciparum [2]): 690 nM | EC50 (HepG2): > 40 µM

CC(C(=O)N1CCc2ccccc2C1(C)C)N1CCN(S(=O)(=O)c2ccc(C(C)(C)C)cc2)CC1 (centres undefined)
microsomal CLint at 1 µM [1]: > 866 µL/min/mg | solubility kinetic [15]: < 1.6 µM | EC50 (Plasmodium falciparum [2]): 180 nM | EC50 (HepG2): 31 µM

C[C@@H](C(=O)N1CCCCC1)N1CCN(S(=O)(=O)c2ccc(C(C)(C)C)cc2)CC1
EC50 (Plasmodium falciparum [3]): 860 nM | inhibition of growth at 20 µM (Plasmodium falciparum [4]): 41% | Activity (Plasmodium falciparum [5]): Active | EC50 (Plasmodium falciparum [6]): 490 nM | EC50 (Plasmodium falciparum [7]): 610 nM | EC50 (Plasmodium falciparum [2]): 200 nM | inhibition of growth at 20 µM (Plasmodium falciparum [8]): 49% | Ratio IC50 [17]: 8 | Activity (Plasmodium falciparum [9]): Active | EC50 (Plasmodium knowlesi): 1300 nM | Activity (Plasmodium falciparum [10]): Active | EC50 (Plasmodium falciparum [11]): > 10000 nM | EC50 (Plasmodium falciparum [12]): > 10 µM | EC50 (Plasmodium falciparum [13]): 1300 nM | EC50 (Plasmodium falciparum [14]): 5100 nM | EC50 (HepG2): > 40 µM

CCN(CC)CCCC(C)Nc1ccnc2cc(Cl)ccc12 (centres undefined) [CHLOROQUINE]
EC50 (Plasmodium falciparum [3]): 580 nM | inhibition of growth at 20 µM (Plasmodium falciparum [4]): 99% | EC50 (Plasmodium falciparum [6]): 250 nM | EC50 (Plasmodium falciparum [7]): 4 nM | EC50 (Plasmodium falciparum [2]): 21000 nM | EC50 (Plasmodium knowlesi): 10 nM | EC50 (Plasmodium falciparum [11]): 97 nM | EC50 (Plasmodium falciparum [12]): > 10 µM | EC50 (Plasmodium falciparum [13]): 560 nM | EC50 (Plasmodium falciparum [14]): 320 nM

CC(C(=O)N1CCCC1)N1[C@@H]2CC[C@H]1CN(S(=O)(=O)c1ccc(C(C)(C)C)cc1)C2 (some centres undefined)
microsomal CLint at 1 µM [1]: 473 µL/min/mg | EC50 (Plasmodium falciparum [2]): 920 nM | EC50 (HepG2): > 40 µM

COc1ccc2nc3cc(Cl)ccc3c(Nc3cc(CN4CCCC4)c(O)c(CN4CCCC4)c3)c2n1 [PYRONARIDINE]
EC50 (Plasmodium falciparum [11]): 53 nM | EC50 (Plasmodium falciparum [12]): 1.24 µM

CC(C(=O)N1CCc2ccccc21)N1CCN(S(=O)(=O)c2ccc(C(C)(C)C)cc2)CC1 (centres undefined)
EC50 (Plasmodium falciparum [2]): 930 nM | EC50 (HepG2): > 40 µM

CC(C(=O)N1C[C@H]2CCC[C@H]2C1)N1CCN(S(=O)(=O)c2ccc(C(C)(C)C)cc2)CC1 (some centres undefined)
EC50 (Plasmodium falciparum [2]): 810 nM | EC50 (HepG2): > 40 µM

CC(C(=O)N1CCCCCC1)N1CCN(S(=O)(=O)c2ccc(C(C)(C)C)cc2)CC1 (centres undefined)
EC50 (Plasmodium falciparum [2]): 650 nM | EC50 (HepG2): > 40 µM

CC(C(=O)N1CCCCC1)N1CCN(S(=O)(=O)c2ccc(C(C)(C)C)cc2)CC1 (centres undefined)
EC50 (Plasmodium falciparum [2]): 500 nM | EC50 (HepG2): > 40 µM
